Measured values taken from PubChem BioAssay AID1745 (Sanford-Burnham Center for Chemical Genomics, 2009).
The source made the active and inactive calls.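 How the source made its calls: active means cell kill with TRAIL plus compound beats the two separate kills summed, at every dose, and climbs with dose; inactive means the rest.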

System: 184B5 cells, TRAIL potentiation, ATPlite cytotoxicity, 24 h
Experiment: TRAIL co-treatment toxicity in normal 184B5 cells, confirmation, counter-screen for TRAIL sensitizer project, 184B5 normal mammary epithelial cells (AID 1745)
Settings: stronger effect = higher value
In short: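 System: Normal (non-cancer) 184B5 cells. Also added: TRAIL at 1000 ng/mL final. Doses: compound at final concentrations from 1.25 to 5 µM. Times: compound 4 h then TRAIL 24 h, 37 °C. Signal: ATPLite luminescence.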

[1] = compound alone cytotoxicity, at 5 µM
[2] = compound plus TRAIL, at 1.25 µM

SMILES	cytotoxicity with TRAIL (at 5 µM)	cytotoxicity [1] [%]	cytotoxicity (compound alone, at 1.25 µM) [%]	cytotoxicity (compound alone, at 2.5 µM) [%]	cytotoxicity with TRAIL [2] [%]	cytotoxicity with TRAIL (compound plus TRAIL, at 2.5 µM) [%]
CCSc1nc(-c2ccccc2)nc(C(Cl)Cl)n1	25% (inactive)	11	10	11	21	22
CSc1nc(-c2ccc(C)cc2)nc(C(Cl)Cl)n1	41% (inactive)	9	2	6	35	39
CSc1nc(-c2ccccc2)nc(C(Cl)Cl)n1	32% (inactive)	22	19	22	28	28
